Source: PubChem
PGC1a acetyl inh = lowers PGC1a acetylation signal in U2OS cells; AlphaScreen anti-acetyl-lysine; with virally co-expressed GCN5 acetyltransferase; inhibition, % at 15.6 µM; 350,000 compounds, 0.17% hits;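 active = every replicate shows inhibition of at least 40%; inconclusive = mean inhibition at least 40% but some replicate below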
F508del corr = correctors of CFTR F508del function in bronchial epithelial cells; 350,000 compounds, 0.36% hits; activity (quench increase), % at 7.58 µM; AID 720511; CFBE cells, YFP halide quenching; stimulated with forskolin plus potentiator P3; % fluorescence drop versus neutral controls;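 active = mean added fluorescence quench of at least 8% versus neutral control, with both replicates also reaching 8%; inconclusive = only one of the mean or replicate conditions met; inactive = mean below 8% and not both replicates reaching 8%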;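 note: cells transiently co-express mutant CFTR-F508del with the halide-sensitive YFP; corrector assay measuring rescue of mutant channel to the surface after 24 h compound exposure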
Xi reactivation = reactivates the inactive X chromosome in mouse fibroblasts; XiGFP mouse fibroblasts, % GFP-positive cells imaging, 3 d; cells co-treated with 5-aza-dC sensitizer; scaled so ellipticine positive control = 100%; activation, % at 7.58 µM; 360,000 compounds, 0.055% hits; AID 743238;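 active = mean normalized replicate activation at least 10% and every replicate at or above 10%; inconclusive = only one of the two criteria met; inactive = mean below 10% and not all replicates reach 10%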
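System: SV40-immortalized XiGFP fibroblast cells, line 68-5-11 / Incubation: 3-day compound exposure, then 15 min fixation at room temperature / Compound: single concentration per compound, delivered by pin transfer / Buffer or medium: DMEM plus 5-aza-dC sensitizer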
FN deposit inh = fibronectin deposition inhibition; AH1F fibroblasts, Alexa488-fibronectin deposition fluorescence, overnight; inhibition, % at 12.6 µM; 350,000 compounds, 0.086% hits; AID 743247;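 active = mean inhibition across replicates of 30% or more, regardless of how many single replicates reach that level; inconclusive = mean under 30% yet at least half of replicates reach 30%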
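Assay system: AH1F fibroblasts assembling fluorescent fibronectin matrix; Amount: 10000 AH1F cells per well; Buffer or medium: DMEM, 2% serum; Probe or stimulus: Alexa488-fibronectin, 24 nM final in well; Doses: single compound dose, delivered by pin transfer; Incubation: 1 h adhesion, overnight exposure; Measured by: fluorescence 485/525 nm; Read-out: fibronectin deposition inhibition.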
DENV2 CPE = inhibitors of DENV2 cytopathic effect; CPE inhibition, % at 9.99 µM; DENV2-infected cells, cytopathic effect rescue, plate reader; 350,000 compounds, 1.7% hits; in the data active = CPE inhibition above about 20%, passing the limit was not always enough; inconclusive = no clear call, values can overlap the other calls; tested in BHK-21 cells
Cneo AK release = Cryptococcus neoformans lysis via adenylate kinase release | C. neoformans lysis, adenylate kinase release luminescence, 4 h; normalised: neutral wells 0, clomiphene wells 100 | lysis activity, % at 15 µM | 360,000 compounds, 0.2% hits;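 active = mean lysis activity across replicates of at least 80%, whatever share of replicates individually reach that level; inactive = mean lysis activity below 80%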
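Assay system: log-phase C. neoformans yeast / Quantity: yeast cell density of 5 × 10^6 cells/mL / Medium: fresh YPD growth medium / Compound: single dose / Timing: static 4 h at 37 °C with compound, 1 h detection / Measured by: adenylate kinase release luminescence / Read-out: lysis from increased AK signal / Benchmarks: Clomiphene as positive lysis control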
Numbers stand for hits. Most compounds without a hit are left out; they make up all but 1.9% or so of the library.

C[C@H]1CN([C@@H](C)CO)C(=O)c2cc(NC(=O)c3ccncc3)ccc2O[C@H]1CN(C)S(=O)(=O)c1cccs1 was read as PGC1a acetyl inh inactive, F508del corr inactive, Xi reactivation inactive, FN deposit inh inactive, DENV2 CPE inactive and Cneo AK release inactive.
For CO[C@@H]1CN(C)C(=O)c2ccc(NC(C)=O)cc2OC[C@H](C)N(C(=O)c2ccccc2)C[C@@H]1C the results were Xi reactivation inactive and FN deposit inh inactive.
`COc1ccc(NC(=O)N(C)C[C@H]2Oc3ccc(NS(=O)(=O)c4ccc(OC)cc4)cc3CC(=O)N([C@H](C)CO)C[C@@H]2C)cc1` gave PGC1a acetyl inh inactive, F508del corr inactive, Xi reactivation inactive, DENV2 CPE inactive and Cneo AK release inactive.
Screening C[C@@H]1CN([C@@H](C)CO)C(=O)Cc2cc(N(C)C)ccc2O[C@H]1CN(C)Cc1ccc(C(=O)Nc2ccccc2N)cc1 returned PGC1a acetyl inh inactive, F508del corr inactive, Xi reactivation inactive, FN deposit inh inactive, DENV2 CPE inactive and Cneo AK release inactive.
For O=C(C[C@@H]1CC[C@H]2[C@@H](COC[C@H](O)CN2Cc2ccc(F)cc2)O1)NCCc1ccccc1 the results were PGC1a acetyl inh inactive, F508del corr inactive, Xi reactivation inactive, FN deposit inh inactive, DENV2 CPE inactive and Cneo AK release inactive.
`CO[C@H]1CN(C)C(=O)c2cc(NC(=O)c3ccc4c(c3)OCO4)ccc2OC[C@@H](C)N(CC2CC2)C[C@@H]1C` gave PGC1a acetyl inh inactive, F508del corr inactive, Xi reactivation inactive, DENV2 CPE inactive and Cneo AK release inactive.
Screening CCCN1CCC(NC(=O)CC2C(=O)NCCN2Cc2cccc(OC)c2)CC1 (configuration not stated) returned F508del corr inactive, Xi reactivation inactive, FN deposit inh inactive, DENV2 CPE 85.3 and Cneo AK release inactive.
Cc1noc(C)c1NC(=O)Nc1cccc2c1O[C@H](CN(C)S(=O)(=O)c1cn(C)cn1)[C@H](C)CN([C@H](C)CO)C2=O was read as PGC1a acetyl inh inactive, F508del corr inactive, DENV2 CPE inactive and Cneo AK release 96.3.
`Cc1cc(Cl)c2oc(C(=O)N(C)CCCCN3CCOCC3)c(C)c2c1` gave PGC1a acetyl inh inactive, F508del corr inactive, Xi reactivation inactive, FN deposit inh inactive, DENV2 CPE 22 and Cneo AK release inactive.
`COc1ccc(NC(=O)N(C)C[C@H]2Oc3c(NC(=O)C4CC4)cccc3C(=O)N([C@H](C)CO)C[C@H]2C)cc1` gave PGC1a acetyl inh inactive, F508del corr inactive, Xi reactivation inactive, FN deposit inh inactive, DENV2 CPE inactive and Cneo AK release inactive.
For Cc1ccc(S(=O)(=O)N(C)C[C@@H]2OCCCC[C@H](C)Oc3ccc(NS(=O)(=O)c4c(C)noc4C)cc3C(=O)N([C@H](C)CO)C[C@H]2C)cc1 the results were PGC1a acetyl inh inactive, F508del corr inactive, Xi reactivation inactive, FN deposit inh inactive, DENV2 CPE 112 and Cneo AK release inactive.
Screening CCCNC(=O)N1[C@H](CO)[C@H](c2ccccc2)[C@@H]1CNC(=O)c1ccccc1 returned PGC1a acetyl inh inactive, F508del corr inactive, Xi reactivation inactive, DENV2 CPE 33.3 and Cneo AK release inactive.
Screening N#C[C@@H]1[C@H](c2ccc(C3=CCCCC3)cc2)[C@H](CO)N1C(=O)NC1CCCC1 returned F508del corr inactive, Xi reactivation inactive, FN deposit inh inactive and DENV2 CPE 27.4.
Screening O=C(NCC[C@@H]1CC[C@H](NS(=O)(=O)c2ccccc2F)[C@@H](CO)O1)c1ccc(F)cc1 returned PGC1a acetyl inh inactive, F508del corr inactive, Xi reactivation inactive, FN deposit inh inactive, DENV2 CPE inactive and Cneo AK release inactive.
For CC(C)NC(=O)N1CC2(C1)[C@H](c1ccccc1)[C@@H](CO)N2C(=O)C1CCCCC1 the results were PGC1a acetyl inh inactive, F508del corr inactive, Xi reactivation inactive and DENV2 CPE inactive.
For COc1ccc(CN(C)C[C@@H]2OCCCC[C@@H](C)Oc3ccc(NS(=O)(=O)c4ccc(Cl)cc4)cc3C(=O)N([C@H](C)CO)C[C@H]2C)cc1 the results were PGC1a acetyl inh inactive, F508del corr inactive, Xi reactivation inactive, FN deposit inh inactive, DENV2 CPE 70.4 and Cneo AK release inactive.
Cn1c(SCC(=O)NC2CCS(=O)(=O)C2)nnc1-c1ccco1 (configuration not stated) was read as PGC1a acetyl inh inactive, F508del corr inactive, Xi reactivation inactive, FN deposit inh inactive, DENV2 CPE inactive and Cneo AK release inactive.
CCOc1ccc(-n2c(SCC(N)=O)nnc2-c2cccnc2)cc1 was read as F508del corr inactive, Xi reactivation inactive, FN deposit inh inactive and DENV2 CPE 23.0.
Screening CO[C@@H]1CN(C)C(=O)c2ccc(NC(=O)NC(C)C)cc2OC[C@H](C)NC[C@@H]1C returned Xi reactivation inactive, FN deposit inh inactive, DENV2 CPE inactive and Cneo AK release 81.9.
COCOc1cccc(CN2CCC2(C)C(=O)Nc2ccc(C)c(O)c2)c1 (configuration not stated) was read as PGC1a acetyl inh inactive, F508del corr 8.8, Xi reactivation inactive, FN deposit inh inactive, DENV2 CPE inactive and Cneo AK release inactive.
Screening Cc1ccc(-c2cc(-c3ccc(C)cc3O)[nH]n2)cc1 returned PGC1a acetyl inh inactive, F508del corr inactive, Xi reactivation inactive, FN deposit inh inactive, DENV2 CPE inactive and Cneo AK release inactive.
Screening CC[C@H](C)C1OC(=O)[C@@H](C)[C@@H](CC)NC(=O)[C@H](C)N(C)C(=O)C(C)(C)C(=O)C(C)NC(=O)[C@H](Cc2ccc(OC)cc2)N(C)C(=O)[C@H](C(C)C)N(C)C(=O)CNC(=O)[C@H](CC(C)C)N(C)C(=O)CNC1=O (some centres not stated) returned PGC1a acetyl inh 74 and Cneo AK release inactive.
For CO[C@@H]1CN(C)C(=O)c2cc(NS(=O)(=O)c3ccccc3)ccc2OC[C@@H](C)N(C(=O)NC(C)C)C[C@H]1C the results were PGC1a acetyl inh inactive, F508del corr inactive, Xi reactivation inactive, FN deposit inh inactive, DENV2 CPE inactive and Cneo AK release inactive.
Screening O=C1c2cccc3c([N+](=O)[O-])ccc(c23)C(=O)N1O returned F508del corr inactive, Xi reactivation 16.8, FN deposit inh inactive, DENV2 CPE inactive and Cneo AK release inactive.
Clc1ccc(CSc2nnc(-c3ccncc3)s2)cc1 was read as F508del corr inactive, Xi reactivation inactive, FN deposit inh inactive, DENV2 CPE inactive and Cneo AK release inactive.
`Cn1cnc(S(=O)(=O)N2CC[C@@H]3[C@H](CO)Nc4ccc(-c5ccc(F)cc5)cc4[C@@H]32)c1` gave PGC1a acetyl inh inactive, F508del corr inactive, Xi reactivation inactive, FN deposit inh inactive, DENV2 CPE 46 and Cneo AK release inactive.
